Assay results published in ChEMBL document CHEMBL3243980, “Structural analogues of L-glutamic Acid gamma-(4-hydroxyanilide) and gamma-(3,4-dihydroxyanilde) as potential agents against melanoma” (1979).

test system: B16; assay: Cytotoxicity against mouse B16 cells after 48 hrs; assay type: functional; details: B16, 48 h, read-out: ID50 (the source's name)
Summary of the method: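 Moderately pigmented B16 murine melanoma cells grown as monolayers in McCoy's 5A medium plus 10% fetal calf serum, in exponential growth at assay. Drug added 24 h after plating, incubation continued another 48 h. Four dose levels tested in triplicate, generally 0.1–1.0 mM (0.01–0.1 mM for one compound); ID50 reported as mM, SD within ±10% of mean.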

First: N[C@@H](CCC(=O)Nc1ccc(O)cc1)C(=O)O
Second: N[C@@H](CC(=O)Nc1ccc(O)cc1)C(=O)O
The IC50 of the first is 3.1-fold lower: 100 µM for the first, 310 µM for the second. The first is the more potent here.

First: N[C@@H](CCC(=O)Nc1cccc(O)c1)C(=O)O
Second: N[C@@H](CCC(=O)Nc1ccc(O)c(O)c1)C(=O)O
The IC50 of the first is 3.7-fold higher: 1000 µM for the first, 270 µM for the second. The second is the more potent here.

`COc1ccc(NC(=O)CC[C@H](N)C(=O)O)cc1` and `N[C@@H](CCC(=O)O)C(=O)Nc1ccc(O)cc1` cannot be ordered by IC50: over 1000 µM for the first, over 1000 µM for the second.

First: N[C@@H](CCC(=O)Nc1ccc2c(c1)OCO2)C(=O)O
Second: N[C@@H](CCC(=O)Nc1cc(O)ccc1O)C(=O)O
The IC50 of the first is higher: over 1000 µM for the first, 51 µM for the second. The second is the more potent here.

`NCCCC(=O)Nc1ccc(O)cc1` and `O=C(O)CCCC(=O)Nc1ccc(O)cc1` cannot be ordered by IC50: over 1000 µM for the first, over 1000 µM for the second.

With `O=C(CCCC(=O)Nc1ccc(O)cc1)Nc1ccc(O)cc1` the IC50 was over 1000 µM.
